Assay outcomes (PubChem)
An excerpt weighted towards active compounds, which were near 2.6% of everything screened.
SENP8 block-1 = human SENP8 protease inhibitors, primary screen, biochemical, fluorescence, Nedd8 protein substrate, uHTS; Sentrin-specific protease 8 (Homo sapiens), Q96LD8; recombinant SENP8; inhibition, % at 20 µM; 0.64% of 360,000 active; AID 602440, 2012; in the data active = inhibition mostly above about 40%, no sharp cut-off; inactive = mostly below about 27%
SENP6 block = SENP6 protease inhibitors, primary screen, biochemical, luminescence, uHTS | AID 2599, 2010 | Recombinant SENP6 catalytic domain, aminoluciferin luminescence | Sentrin-specific protease 6 (Homo sapiens), Q9GZR1 | 1.8% of 330,000 active | inhibition, % at 10 µM;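 active = inhibition above about 50% at the single tested dose, limit read from the data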
SENP8 block-2 = SENP8 protease inhibitors, primary screen, biochemical, luminescence. purified SENP8, Z-RLRGG-aminoluciferin cleavage. inhibition, % at 10 µM. 1.2% of 330,000 active; in the data active = inhibition above about 50%
SENP7 block = SENP7 protease inhibitors, primary screen, biochemical, luminescence, uHTS; recombinant SENP7, Z-RLRGG-aminoluciferin luminescence, 40 min; Sentrin-specific protease 7 (Homo sapiens), Q9BQF6; 1.5% of 330,000 active; inhibition, % at 5 µM;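 active = inhibition above about 50% at the single test dose, limit read from the data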
SENP1 FRET inh = human SENP1 catalytic domain inhibitors, primary screen, biochemical, FRET, uHTS; recombinant SENP1 catalytic domain, CyPet-SUMO1-YPet FRET cleavage; inhibition, % at 10 µM; 0.21% of 360,000 active;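 active = inhibition at least 30% at 10 µM, raw YFP signal under a set limit, fluorescence ratio 0.5 to 1.5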
Target sequence (Q9P0U3 419-644 limits assumed): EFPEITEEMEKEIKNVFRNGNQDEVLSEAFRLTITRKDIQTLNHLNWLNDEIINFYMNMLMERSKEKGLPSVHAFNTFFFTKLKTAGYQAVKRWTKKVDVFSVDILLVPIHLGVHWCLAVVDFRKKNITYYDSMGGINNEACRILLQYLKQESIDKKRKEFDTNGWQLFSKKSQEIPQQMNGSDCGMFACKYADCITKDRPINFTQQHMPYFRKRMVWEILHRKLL
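Material: hSENP1 catalytic domain, recombinant; medium: Tris pH 8 with BME, BSA, NP40 and catalase; compound: single concentration of 10 µM compound, 0.5% DMSO final; technique: FRET read of cyan and yellow fluorescence; timing: 50 min enzyme reaction, room temperature, light-protected; reagent: SFCypet-SUMO1-SFYpet substrate at 25 nM; control set: no-enzyme low, enzyme-DMSO high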
Platelet DG rel = inhibitors of platelet dense granule secretion, primary screen, cell-based, MLPCN, human platelets | AID 1663, 2009 | 0.22% of 300,000 active | human platelet-rich plasma, SFLLRN dense granule ATP release, luminescence | inhibition, %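 (compounds screened at 7.5 µM in platelet-rich plasma)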;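 active = mean replicate score, as percent of positive control, at or above 50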
SENP8 conf-1 = SENP8 protease inhibitors, retest, confirmation, biochemical, luminescence, single concentration; inhibition, % at 12.5 µM; AID 488912, 2010; Recombinant SENP8, Z-RLRGG-aminoluciferin luminescence, 60 min; 40% of 6,200 active; shares compounds with SENP7 block;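 active = mean inhibition across replicates above about 50%, limit read from the data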
SENP6 conf = SENP6 protease inhibitors, confirmation, biochemical, luminescence, single concentration. shares compounds with SENP7 block. recombinant SENP6, Z-RLRGG-aminoluciferin luminescence. inhibition, % at 12.5 µM. 58% of 6,200 active
SENP7 confirm = SENP7 protease inhibitors, retest, confirmation, biochemical, luminescence, single concentration; shares compounds with SENP7 block; recombinant SENP7, Z-RLRGG-aminoluciferin luminescence, 40 min; inhibition, % at 12.5 µM; 69% of 6,200 active; AID 488917, 2010
Casp3 SENP sel = caspase-3 protease inhibitors, confirmation, selectivity assay for SENP inhibitor project, biochemical, single concentration; shares compounds with SENP7 block; purified caspase-3, Z-DEVD-aminoluciferin luminescence, 60 min; inhibition, % at 12.5 µM; 60% of 6,200 active; AID 488918, 2010;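 active = mean inhibition above about 50%, limit read from the data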
Target sequence (P42574 28-227 limits assumed): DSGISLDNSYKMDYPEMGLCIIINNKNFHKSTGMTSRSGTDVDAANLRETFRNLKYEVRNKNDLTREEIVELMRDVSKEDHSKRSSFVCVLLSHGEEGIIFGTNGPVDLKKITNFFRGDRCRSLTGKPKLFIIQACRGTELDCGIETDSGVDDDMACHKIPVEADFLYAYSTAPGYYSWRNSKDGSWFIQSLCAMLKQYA
Luc interf = luminescence interference (SENP counter-screen) | shares compounds with SENP7 block | Pre-incubated SENP8/Z-RLRGG-aminoluciferin, luciferase luminescence interference | inhibition, % at 12.5 µM | 39% of 6,200 active | AID 488919;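 active = mean inhibition above about 50% when retested at one dose, limit read from the data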
SENP8 conf-2 = human SENP8 protease inhibitors, confirmation, biochemical, Nedd8 protein substrate, single concentration; shares compounds with SENP8 block-1; purified SENP8, Nedd8-AMC/pro-Nedd8 cleavage fluorescence, 30 min; inhibition, % at 25 µM; 15% of 1,400 active; AID 624319, 2012; in the data active = inhibition mostly above about 39%, no sharp cut-off; inactive = mostly below about 34%
Hits are given with their value; - = inactive; . = no result shown.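 Rule for the calls, unless noted: active = mean inhibition above about 50% in the one-dose retest (limit read from the data); inactive = the rest.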

SMILES	SENP8 block-1	SENP6 block	SENP8 block-2	SENP7 block	SENP1 FRET inh	Platelet DG rel	SENP8 conf-2	others
CCOC(=O)[C@]12Cc3cc(C)ccc3[C@H]1N(Cc1ccccc1)C(=O)c1cc(F)c(F)cc12	-	.	.	.	-	.	.
O=[N+]([O-])c1ccc(N2CCCC2)c2ccncc12	52.8	59.6	-	-	-	-	-	SENP8 conf-1=-;SENP6 conf=-;SENP7 confirm=-;Casp3 SENP sel=-;Luc interf=-
CC(C)OC(=O)c1c(N)n(CC2CCCO2)c2nc3ccccc3nc12 (stereo unspecified)	-	51.3	-	-	-	-	.	SENP8 conf-1=-;SENP6 conf=-;SENP7 confirm=-;Casp3 SENP sel=-;Luc interf=-
CCC(C)(O)C(=O)OC1C(=O)OC2CC3C(C)=CC(O)C(O)C3(C)C3C4(O)OCC23C1C(C)C4O (stereo unspecified)	-	.	.	.	-	.	.
Nc1c(C(=O)OC2CCCCC2)c2nc3ccccc3nc2n1CC1CCCO1 (stereo unspecified)	-	-	-	-	-	-	.
O=C(O)C(O)(c1ccc(Cl)cc1)C1(O)CCCC1 (stereo unspecified)	-	.	.	.	-	.	.
Fc1cccc(-c2ccc3c(c2)CNCc2cnnn2-3)c1	-	.	.	.	-	.	.
C=CCc1ccc(OC)cc1	49.8	-	-	-	-	.	-
CC(C)[C@@]1(NC(=O)[C@@H]2C[C@@H]3c4cccc5[nH]cc(c45)C[C@H]3N(C)C2)O[C@@]2(O)[C@@H]3CCCN3C(=O)[C@H](Cc3ccccc3)N2C1=O	-	-	-	-	-	-	.
ClCCN(CCCl)c1ccc(C=Cc2ccncn2)cc1	-	.	.	.	-	.	.
Cn1c(=O)[nH]c2nncnc2c1=O	77.5	-	-	-	-	-	89.6
O=[N+]([O-])c1ccc(NC2CCN(Cc3ccccc3)CC2)c2ccncc12	40.2	65.5	-	-	-	-	-	SENP8 conf-1=-;SENP6 conf=-;SENP7 confirm=-;Casp3 SENP sel=-;Luc interf=-
C[C@]12CC[C@@H](O)CC1=CCC1C2CC[C@@]2(C)C1CC[C@@H]2O (stereo partly specified)	-	.	.	.	-	.	.
O=C(NCC1=C(c2cccc3ccccc23)C[C@@H]2CC[C@H]1N2Cc1ccco1)c1cccs1	-	.	.	.	-	.	.
O=C(c1c[nH]cc1-c1ccccc1)c1cccc2ccccc12	46.5	-	-	-	-	-	-
COc1ccc(C(=O)O)cc1OC	44.6	.	.	.	-	.	-
CC(C)COC(=O)c1ccccc1C(=O)OCC(C)C	48.5	-	-	-	-	-	-
COc1cc2[nH]c(=O)n(-c3ccccc3)c(=O)c2cc1OC	-	-	-	-	-	-	.
CCn1c(O)c(N=Nc2ccc(S(=O)(=O)N3CCOCC3)cc2)c(=O)n(CC)c1=S	40.1	-	-	-	-	-	-
CCOC(=O)c1c(N)n(Cc2ccco2)c2nc3ccccc3nc12	-	-	-	-	-	.	.
CCC(C)N1C(=O)NC(=O)C2(Cc3c(ccc4ccccc34)N(C)C2)C1=O (stereo unspecified)	-	75.6	-	-	-	-	.	SENP8 conf-1=-;SENP6 conf=-;SENP7 confirm=-;Casp3 SENP sel=-;Luc interf=-
